Assay results reported in BindingDB's records for doi:10.1021/acs.jmedchem.8b02026 (Leiden University, 2019).

Key:
Adenosine receptor A3 [1] = biological target: T1, Adenosine receptor A3 (Homo sapiens, UniProt P0DMS8); assay: Displacement of [3H]PSB11 from human A3 adenosine receptor expressed in CHO cell membranes measured after 2 hrs by scintillation spectrometric method
T1 sequence (P0DMS8 whole entry): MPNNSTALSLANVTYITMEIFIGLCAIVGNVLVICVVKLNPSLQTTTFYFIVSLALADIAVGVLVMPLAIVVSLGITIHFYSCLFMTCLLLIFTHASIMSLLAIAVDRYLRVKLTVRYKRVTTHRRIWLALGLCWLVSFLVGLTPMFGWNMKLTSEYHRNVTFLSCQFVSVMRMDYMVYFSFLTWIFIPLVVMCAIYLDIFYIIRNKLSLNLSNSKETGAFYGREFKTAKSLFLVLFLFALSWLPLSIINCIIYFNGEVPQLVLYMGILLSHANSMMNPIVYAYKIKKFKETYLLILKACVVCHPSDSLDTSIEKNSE

Adenosine receptor A1 = biological target: T2, Adenosine receptor A1 (Homo sapiens, UniProt P30542); assay: Displacement of [3H]DPCPX from human A1 adenosine receptor expressed in CHO cell membranes measured after 2 hrs by scintillation spectrometric method
T2 sequence (P30542 whole entry): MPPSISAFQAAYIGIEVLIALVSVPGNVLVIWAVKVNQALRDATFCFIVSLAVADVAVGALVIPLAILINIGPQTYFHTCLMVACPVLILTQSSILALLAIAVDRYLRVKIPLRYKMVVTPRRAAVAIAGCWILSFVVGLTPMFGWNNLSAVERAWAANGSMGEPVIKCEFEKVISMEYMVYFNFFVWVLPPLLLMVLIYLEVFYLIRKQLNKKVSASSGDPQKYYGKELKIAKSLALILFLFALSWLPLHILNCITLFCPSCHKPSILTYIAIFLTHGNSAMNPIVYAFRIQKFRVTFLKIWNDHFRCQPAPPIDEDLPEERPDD

Adenosine receptor A2a = Adenosine receptor A2a (Homo sapiens, UniProt P29274); assay: Displacement of [3H]ZM241385 from human A2A adenosine receptor expressed in HEK293 cell membranes measured after 2 hrs by scintillation spectrometric method
Adenosine receptor A3 [2] = biological target: T3, Adenosine receptor A3 (Homo sapiens, UniProt P0DMS8, Y265F); assay: Displacement of [3H]PSB11 from human A3 adenosine receptor Y265F (7.36) mutant transiently expressed in CHOK1 cell membranes measured after 2 hrs by scintillation spectrometric method
T3 sequence (P0DMS8 whole entry): T1 sequence (P0DMS8 whole entry)
Procedure, shortened: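 Membranes (15 µg) in 50 mM Tris-HCl, 5 mM MgCl2, 0.01% CHAPS, 1 mM EDTA, pH 7.4. Six competitor concentrations with ~10 nM [3H]PSB-11, 2 h at 25 °C. NSB from 100 µM NECA; filtration and scintillation counting; one-site fit. Three experiments, duplicate.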

Adenosine receptor A2a, sequence (P29274 whole entry): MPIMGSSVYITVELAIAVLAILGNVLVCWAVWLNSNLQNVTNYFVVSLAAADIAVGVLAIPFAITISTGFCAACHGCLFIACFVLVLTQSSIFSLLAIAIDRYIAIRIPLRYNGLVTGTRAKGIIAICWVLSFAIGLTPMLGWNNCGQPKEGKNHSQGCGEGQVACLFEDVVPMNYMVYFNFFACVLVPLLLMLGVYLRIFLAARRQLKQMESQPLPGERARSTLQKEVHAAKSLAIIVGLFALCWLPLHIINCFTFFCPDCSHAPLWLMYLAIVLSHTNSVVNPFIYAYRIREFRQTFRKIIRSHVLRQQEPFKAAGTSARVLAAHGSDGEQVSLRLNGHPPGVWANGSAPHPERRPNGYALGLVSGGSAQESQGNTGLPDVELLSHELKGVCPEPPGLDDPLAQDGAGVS

| SMILES | Ki (Adenosine receptor A3 [1]) [nM] | also measured |
| --- | --- | --- |
| CCCn1c(=O)c2c(nc3cc(OC)ccn32)n(CCCCOC(=O)c2cccc(S(=O)(=O)F)c2)c1=O | 79 | – |
| CCCn1c(=O)c2c(nc3cc(OC)ccn32)n(CCCNC(=O)c2ccc(S(C)(=O)=O)cc2)c1=O | – | Ki (Adenosine receptor A1): 15800 nM; Ki (Adenosine receptor A2a): 6310 nM; IC50 (Adenosine receptor A3 [2]): 794 nM |
| CCCn1c(=O)c2c(nc3cc(OC)ccn32)n(CCOC(=O)c2ccc(S(=O)(=O)F)cc2)c1=O | 200 | – |
| CCCn1c(=O)c2c(nc3cc(OC)ccn32)n(CCCOC(=O)c2ccc(S(=O)(=O)F)cc2)c1=O | 20 | – |
| CCCn1c(=O)c2c(nc3cc(OC)ccn32)n(CCOC(=O)c2cccc(S(=O)(=O)F)c2)c1=O | 398 | – |
| CCCn1c(=O)c2c(nc3cc(OC)ccn32)n(CCCCNC(=O)c2cccc(S(=O)(=O)F)c2)c1=O | 158 | – |
| CCCn1c(=O)c2c(nc3cc(OC)ccn32)n(CCCNC(=O)c2ccc(S(=O)(=O)F)cc2)c1=O | – | Ki (Adenosine receptor A1): 794 nM; Ki (Adenosine receptor A2a): 1260 nM |
| CCCn1c(=O)c2c(nc3cc(OC)ccn32)n(CCCCOC(=O)c2ccc(S(=O)(=O)F)cc2)c1=O | 32 | – |
| CCCn1c(=O)c2c(nc3cc(OC)ccn32)n(CCCOC(=O)c2cccc(S(=O)(=O)F)c2)c1=O | 100 | – |
| CCCn1c(=O)c2c(nc3cc(OC)ccn32)n(CCCCNC(=O)c2ccc(S(=O)(=O)F)cc2)c1=O | 32 | – |
| CCCn1c(=O)c2c(nc3cc(OC)ccn32)n(CCCNC(=O)c2cccc(S(=O)(=O)F)c2)c1=O | 32 | – |
